Reference: ChEMBL document CHEMBL1141413, “Cinnamacrins A-C, cinnafragrin D, and cytostatic metabolites with alpha-glucosidase inhibitory activity from Cinnamosma macrocarpa” (J Nat Prod, 2007)
Values after ≈ are worked out from the molar mass of the structure shown. Active and inactive are the calls of the source. The calls are words filed in the database; no cut-off is given here.

Experiments:
[1] = biological target: Maltase-glucoamylase (Homo sapiens) (UniProt O43451); experiment: Inhibition of alpha-glucosidase in 1.20 mg/200 uL
Maltase-glucoamylase (Homo sapiens), sequence (O43451 whole entry, looked up): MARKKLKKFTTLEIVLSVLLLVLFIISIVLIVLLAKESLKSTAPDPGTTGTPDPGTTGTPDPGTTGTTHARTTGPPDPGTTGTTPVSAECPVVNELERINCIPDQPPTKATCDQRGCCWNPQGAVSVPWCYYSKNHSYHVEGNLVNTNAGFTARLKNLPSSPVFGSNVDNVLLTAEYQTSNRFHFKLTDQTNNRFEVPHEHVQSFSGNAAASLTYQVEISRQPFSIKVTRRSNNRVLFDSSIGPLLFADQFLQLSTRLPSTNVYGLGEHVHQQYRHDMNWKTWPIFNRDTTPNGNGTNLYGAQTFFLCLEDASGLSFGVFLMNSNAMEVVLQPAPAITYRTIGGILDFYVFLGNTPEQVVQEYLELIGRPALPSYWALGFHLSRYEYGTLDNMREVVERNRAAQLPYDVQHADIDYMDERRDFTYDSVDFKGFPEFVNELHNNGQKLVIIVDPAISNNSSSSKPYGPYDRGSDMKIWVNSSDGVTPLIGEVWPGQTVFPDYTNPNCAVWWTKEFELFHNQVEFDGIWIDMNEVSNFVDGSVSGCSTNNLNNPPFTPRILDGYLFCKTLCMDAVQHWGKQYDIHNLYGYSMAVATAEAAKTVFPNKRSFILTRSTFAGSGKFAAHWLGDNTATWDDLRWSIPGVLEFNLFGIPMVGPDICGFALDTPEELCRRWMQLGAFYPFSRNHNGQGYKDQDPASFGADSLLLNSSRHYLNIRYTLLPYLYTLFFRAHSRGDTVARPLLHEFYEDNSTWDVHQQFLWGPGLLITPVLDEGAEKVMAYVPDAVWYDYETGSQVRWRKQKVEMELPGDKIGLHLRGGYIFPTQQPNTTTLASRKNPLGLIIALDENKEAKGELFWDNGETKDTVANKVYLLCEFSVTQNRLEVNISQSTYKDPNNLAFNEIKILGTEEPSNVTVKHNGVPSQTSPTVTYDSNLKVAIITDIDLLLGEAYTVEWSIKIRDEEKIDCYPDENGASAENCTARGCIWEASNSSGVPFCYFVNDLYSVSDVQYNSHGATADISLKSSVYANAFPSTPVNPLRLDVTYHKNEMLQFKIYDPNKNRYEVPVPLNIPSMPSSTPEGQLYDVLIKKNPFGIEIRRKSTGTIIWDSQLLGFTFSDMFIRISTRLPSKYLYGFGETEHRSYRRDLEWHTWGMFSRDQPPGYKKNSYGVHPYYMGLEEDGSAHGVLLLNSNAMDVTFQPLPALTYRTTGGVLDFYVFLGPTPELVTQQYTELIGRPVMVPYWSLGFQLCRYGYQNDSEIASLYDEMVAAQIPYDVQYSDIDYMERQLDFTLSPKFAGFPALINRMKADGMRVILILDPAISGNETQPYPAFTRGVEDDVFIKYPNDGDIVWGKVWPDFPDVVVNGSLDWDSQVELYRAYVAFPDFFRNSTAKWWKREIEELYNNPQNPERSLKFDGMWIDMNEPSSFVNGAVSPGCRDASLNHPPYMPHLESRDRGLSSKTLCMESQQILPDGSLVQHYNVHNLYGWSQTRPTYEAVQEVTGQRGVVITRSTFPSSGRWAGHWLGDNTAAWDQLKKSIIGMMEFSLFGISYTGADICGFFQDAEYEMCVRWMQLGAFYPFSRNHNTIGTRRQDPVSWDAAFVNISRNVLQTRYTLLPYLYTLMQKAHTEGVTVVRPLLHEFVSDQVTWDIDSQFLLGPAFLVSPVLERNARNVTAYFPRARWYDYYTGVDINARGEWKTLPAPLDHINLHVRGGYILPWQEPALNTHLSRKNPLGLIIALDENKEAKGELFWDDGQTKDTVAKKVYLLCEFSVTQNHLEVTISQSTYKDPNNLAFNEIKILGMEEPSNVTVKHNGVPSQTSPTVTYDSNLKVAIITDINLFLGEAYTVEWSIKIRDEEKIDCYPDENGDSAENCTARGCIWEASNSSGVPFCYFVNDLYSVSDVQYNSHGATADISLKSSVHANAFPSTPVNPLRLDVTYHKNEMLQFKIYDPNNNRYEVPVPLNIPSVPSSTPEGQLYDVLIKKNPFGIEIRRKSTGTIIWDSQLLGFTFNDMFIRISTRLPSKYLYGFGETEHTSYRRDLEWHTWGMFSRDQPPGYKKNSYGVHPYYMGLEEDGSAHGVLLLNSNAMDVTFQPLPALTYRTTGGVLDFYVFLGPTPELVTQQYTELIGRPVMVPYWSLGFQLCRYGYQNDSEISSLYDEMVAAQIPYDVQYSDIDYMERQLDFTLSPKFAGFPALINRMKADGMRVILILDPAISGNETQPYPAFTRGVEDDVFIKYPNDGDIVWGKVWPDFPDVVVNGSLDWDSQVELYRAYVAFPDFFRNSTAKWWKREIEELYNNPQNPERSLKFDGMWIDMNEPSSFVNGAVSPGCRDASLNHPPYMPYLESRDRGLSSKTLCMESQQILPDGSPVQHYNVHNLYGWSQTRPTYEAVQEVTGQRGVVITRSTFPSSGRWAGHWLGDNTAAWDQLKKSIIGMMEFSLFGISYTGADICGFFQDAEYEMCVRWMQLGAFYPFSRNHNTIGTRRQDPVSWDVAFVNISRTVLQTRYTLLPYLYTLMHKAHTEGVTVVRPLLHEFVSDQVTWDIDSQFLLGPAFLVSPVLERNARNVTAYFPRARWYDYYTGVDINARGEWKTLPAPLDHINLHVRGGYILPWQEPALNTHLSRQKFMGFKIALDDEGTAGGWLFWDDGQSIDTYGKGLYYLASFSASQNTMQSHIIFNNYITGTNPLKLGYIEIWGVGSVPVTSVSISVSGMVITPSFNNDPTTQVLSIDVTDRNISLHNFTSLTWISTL

[2] = test system: Respiratory syncytial virus; experiment: Antiviral activity against RSV; type: functional; settings: human respiratory syncytial virus
Method in brief: (§1)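 Antiviral test in HeLa cell cultures; the minimum inhibitory concentration is the level that reduces virus-induced cytopathogenicity by 50%.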

[3] = test system: Human alphaherpesvirus 1; experiment: Antiviral activity against HSV1 TK KOS ACVr; type: functional; settings: Human alphaherpesvirus 1, TK KOS ACVr
Method in brief: (§2)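 Antiviral test in E6SM cell cultures; the minimum inhibitory concentration is the level that reduces virus-induced cytopathogenicity by 50%.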

[4] = Cytotoxicity against E6SM cells; type: cell-based; settings: human, read-out: MIC
Method in brief: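 Microscopic scoring of E6SM cell cultures; minimal cytotoxic concentration is the concentration causing a detectable alteration of normal cell morphology.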

[5] = Cytotoxicity against HeLa cells; type: cell-based; settings: human, read-out: MIC
Method in brief: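 HeLa cell cultures examined by microscopy; the minimal cytotoxic concentration is the level that causes a microscopically detectable alteration of normal cell morphology.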

[6] = test system: Coxsackievirus B4; experiment: Antiviral activity against CV B4; type: functional; settings: Enterovirus B; method in brief: as §1
[7] = test system: CCRF-CEM; experiment: Cytostatic activity against human CEM/0 cells; type: functional, cell-based
Method in brief: (§3)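 Tumour cell proliferation assay; IC50 is the compound concentration that inhibits cell proliferation by 50%.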

[8] = test system: Vesicular stomatitis virus; experiment: Antiviral activity against VSV; type: functional
Method in brief: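 Tested in both E6SM and HeLa cell cultures; the minimum inhibitory concentration is the level that reduces virus-induced cytopathogenicity by 50%.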

[9] = Cytostatic activity against mouse L1210/0 cells; type: functional, cell-based; method in brief: as §3
[10] = test system: Vaccinia virus; experiment: Antiviral activity against vaccinia virus; type: functional; settings: Orthopoxvirus vaccinia; method in brief: as §2
[11] = test system: MOLT-4; experiment: Cytostatic activity against human Molt4/C8 cells; type: functional, cell-based; method in brief: as §3
[12] = test system: Human alphaherpesvirus 2; experiment: Antiviral activity against HSV2 G; type: functional; settings: Human alphaherpesvirus 2, G
Method in brief: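 Virus-induced cytopathogenicity in E6SM cell cultures; value is the concentration needed to reduce cytopathogenicity by 50%.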

[13] = test system: Human alphaherpesvirus 1; experiment: Antiviral activity against HSV1 KOS; type: functional; settings: Human alphaherpesvirus 1, KOS; method in brief: as §2

For `CC(=O)O[C@@H]1C=C([C@@H]2O[C@@H]3O[C@H](O)C4=C[C@@H](OC(C)=O)[C@H]5C(C)(C)CCC[C@]5(C)[C@]43O2)[C@](O)(C=O)[C@@]2(C)CCCC(C)(C)[C@H]12`, the Activity [1] was “inactive”.

With `OC[C@H]1NC[C@H](O)[C@@H](O)[C@@H]1O` the inhibition [1] was 100%.

In the case of `CC(=O)O[C@@H]1[C@H]([C@@H]2C3=C(C(=O)OC3)[C@@]3(C)CCCC(C)(C)[C@@H]3[C@@H]2OC(C)=O)C2=C(C(=O)OC2)[C@@]2(C)CCCC(C)(C)[C@H]12`, the Activity [1] is reported as “inactive”.

`COC1O[C@H]2O[C@H](C3=C[C@@H](OC(C)=O)[C@H]4C(C)(C)CCC[C@]4(C)[C@@]3(O)C=O)O[C@@]23C1=C[C@@H](OC(C)=O)[C@H]1C(C)(C)CCC[C@@]13C` (stereo partly drawn) gave an inhibition [1] of 26.5%.

With `CC1(C)CCC[C@]2(C)C3=C(C=C[C@@H]12)C(=O)OC3` the Activity [1] was “inactive”.

With `CC(=O)OC1=CC2=C(COC2=O)[C@@]2(C)CCCC(C)(C)[C@H]12` the Activity [1] was “inactive”.

With `CC(=O)O[C@@H]1[C@@H](O[C@H]2O[C@@H]3O[C@H](C4=C[C@@H](OC(C)=O)[C@H]5C(C)(C)CCC[C@]5(C)[C@@]4(O)C=O)O[C@@]34C2=C[C@@H](OC(C)=O)[C@H]2C(C)(C)CCC[C@@]24C)C2=C(C(=O)OC2)[C@@]2(C)CCCC(C)(C)[C@H]12` the Activity [1] was “inactive”.

In the case of `CC1=C(C(=O)O)C(=O)C2=C3[C@@](C)(CCC[C@]13C)CO2`, the Activity [1] is reported as “inactive”.

In the case of `CC(=O)O[C@@H]1C=C(C2O[C@@H]3OC(O)C4=C[C@@H](OC(C)=O)[C@H]5C(C)(C)CCC[C@]5(C)[C@]43O2)[C@](O)(C=O)[C@@]2(C)CCCC(C)(C)[C@H]12` (stereo partly drawn) [CAPSICODENDRIN], the MIC [2] is reported as > 1.03 µM, the MIC [3] is reported as > 1.03 µM and the MCC [4] is reported as ≥ 1030 nM. For the same molecule, the MCC [5] was 5.16 µM, the MIC [6] was > 1.03 µM and the IC50 [7] was 0.86 µM. The MIC [8] was > 1.03 µM, the inhibition [1] was 89.4% and the IC50 [9] was 1.21 µM. The MIC [10] was > 1.03 µM, the IC50 [11] was 0.94 µM and the MIC [12] was > 1.03 µM. For the same molecule, the MIC [13] was > 1.03 µM.

In the case of `CC(=O)O[C@@H]1C=C2C3OC4OC5OC(O[C@@]24[C@@]2(C)CCCC(C)(C)[C@H]12)C1=C[C@@H](OC(C)=O)[C@H]2C(C)(C)CCC[C@]2(C)[C@]15O3`, the Activity [1] is reported as “inactive”.

For `CC1(C)CCC[C@]2(C)[C@H](C=O)C(C=O)=CC[C@@H]12`, the Activity [1] was “inactive”.

In the case of `Nc1nc2c(ncn2COCCO)c(=O)[nH]1` [ACYCLOVIR], the MIC [3] is reported as 60 µM (≈ 13.5 µg/mL), the MCC [4] is reported as > 500000 nM and the MIC [8] is reported as > 500 µM. The MIC [10] was > 500 µM, the MIC [12] was 0.48 µM (≈ 0.108 µg/mL) and the MIC [13] was 0.48 µM (≈ 0.108 µg/mL).

With `CC(C)=CCC/C(C)=C/CC/C(C)=C/CC[C@]1(C)CCc2cc(O)cc(C)c2O1` the Activity [1] was “inactive”.

For `CC1(C)CCC[C@]2(C)[C@H]3COC(=O)C3=CC[C@@H]12`, the Activity [1] was “inactive”.

With `CC(=O)O[C@@H]1C=C(C=O)[C@](O)(C=O)[C@@]2(C)CCCC(C)(C)[C@H]12` [CINNAMODIAL] the MIC [2] was > 2.06 µM, the MIC [3] was > 2.06 µM and the MCC [4] was ≥ 2060 nM. The MCC [5] was 10.3 µM, the MIC [6] was > 2.06 µM and the IC50 [7] was 1.61 µM. The MIC [8] was > 2.06 µM, the inhibition [1] was 78.2% and the IC50 [9] was 0.58 µM. For the same molecule, the MIC [10] was > 2.06 µM, the IC50 [11] was 1.51 µM and the MIC [12] was > 2.06 µM. For the same molecule, the MIC [13] was > 2.06 µM.

For `NC(=O)c1ncn([C@@H]2O[C@H](CO)[C@@H](O)[C@H]2O)n1` [RIBAVIRIN], the MIC [2] was 60 µM (≈ 14.7 µg/mL), the MCC [5] was > 500 µM and the MIC [6] was > 500 µM. It also gave an MIC [8] of 300 µM (≈ 73.3 µg/mL).
